Data published in ChEMBL document CHEMBL5647699, “Discovery of a chemical probe for PRDM9” (Nat Commun, 2019).
The source made the active and inactive calls. The rule behind the calls is not given here.

How the values were obtained:
[1] = target: Histone-lysine N-methyltransferase SETD7 (Homo sapiens) (UniProt Q8WTS6); experiment: Inhibition of SETD7 (unknown origin) at 1 to 10 uM; conditions: dose 1-10 µM
Spermatocyte [2] = experiment: Induction of meiotic defect in wild type mouse spermatocyte assessed as non homologous synapsis by SYCP1/SYCP3 staining based immunofluorescence assay; type: functional, cell-based
[3] = target: Histone-lysine N-methyltransferase 2C (Homo sapiens) (UniProt Q8NEZ4); experiment: Inhibition of MLL3 (unknown origin) at 1 to 10 uM; conditions: dose 1-10 µM
HEK-293T [4] = experiment: Cytotoxicity against HEK293T cells at 3 uM measured after 4 days by IncuCyte zoom live-cell imaging analysis; type: toxicity, cell-based; conditions: human, 96 h, time 4 day
[5] = target: Histone-lysine N-methyltransferase EHMT1 (Homo sapiens) (UniProt Q9H9B1); experiment: Inhibition of EHMT1 (unknown origin) at 1 to 10 uM; conditions: dose 1-10 µM
[6] = target: Histone-lysine N-methyltransferase KMT5C (Homo sapiens) (UniProt Q86Y97); experiment: Inhibition of SUV420H2 (unknown origin) at 1 to 10 uM; conditions: dose 1-10 µM
[7] = target: Histone-lysine N-methyltransferase, H3 lysine-36 specific (Homo sapiens) (UniProt Q96L73); experiment: Inhibition of NSD1 (unknown origin) at 1 to 10 uM; conditions: dose 1-10 µM
[8] = target: Histone-lysine N-methyltransferase KMT5B (Homo sapiens) (UniProt Q4FZB7); experiment: Inhibition of SUV420H1 (unknown origin) at 1 to 10 uM; conditions: dose 1-10 µM
[9] = target: Histone-lysine N-methyltransferase SETDB1 (Homo sapiens) (UniProt Q15047); experiment: Inhibition of SETDB1 (unknown origin) at 1 to 10 uM; conditions: dose 1-10 µM
[10] = target: Histone-lysine N-methyltransferase PRDM9 (Homo sapiens) (UniProt Q9NQV7); experiment: Inhibition of PRDM9 (unknown origin) at 1 to 10 uM; conditions: dose 1-10 µM
Chain of Histone-lysine N-methyltransferase PRDM9 (Homo sapiens) (Q9NQV7 whole entry): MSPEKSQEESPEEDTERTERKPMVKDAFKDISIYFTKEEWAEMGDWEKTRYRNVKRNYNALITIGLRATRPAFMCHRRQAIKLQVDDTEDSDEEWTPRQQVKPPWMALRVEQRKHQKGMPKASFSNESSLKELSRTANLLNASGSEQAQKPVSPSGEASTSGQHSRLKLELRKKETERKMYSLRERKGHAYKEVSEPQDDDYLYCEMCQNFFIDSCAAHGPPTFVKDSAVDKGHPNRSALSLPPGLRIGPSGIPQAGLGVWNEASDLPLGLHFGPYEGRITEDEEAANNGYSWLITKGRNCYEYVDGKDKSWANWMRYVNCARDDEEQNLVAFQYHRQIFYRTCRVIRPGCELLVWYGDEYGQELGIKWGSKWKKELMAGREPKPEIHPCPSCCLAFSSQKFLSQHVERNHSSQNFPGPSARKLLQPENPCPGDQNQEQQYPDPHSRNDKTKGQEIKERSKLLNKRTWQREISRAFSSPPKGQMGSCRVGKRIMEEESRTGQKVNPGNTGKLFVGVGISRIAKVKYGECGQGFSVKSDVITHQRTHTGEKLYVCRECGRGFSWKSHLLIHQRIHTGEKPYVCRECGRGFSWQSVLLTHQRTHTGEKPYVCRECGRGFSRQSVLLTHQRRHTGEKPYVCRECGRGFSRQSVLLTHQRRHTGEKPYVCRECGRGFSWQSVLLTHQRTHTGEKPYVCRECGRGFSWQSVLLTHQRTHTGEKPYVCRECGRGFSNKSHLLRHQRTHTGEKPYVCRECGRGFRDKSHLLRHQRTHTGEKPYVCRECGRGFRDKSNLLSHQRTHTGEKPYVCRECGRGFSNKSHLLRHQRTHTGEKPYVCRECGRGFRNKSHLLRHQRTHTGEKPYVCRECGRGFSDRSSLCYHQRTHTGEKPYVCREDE

RPMI-8226 = experiment: Cytotoxicity against human RPMI-8226 cells at upto 30 uM measured for 3 to 6 days by celltiter glo assay; type: functional, cell-based; conditions: time 3-6 day
[11] = target: N-lysine methyltransferase KMT5A (Homo sapiens) (UniProt Q9NQR1); experiment: Inhibition of SETD8 (unknown origin) at 1 to 10 uM; conditions: dose 1-10 µM
[12] = target: Protein arginine N-methyltransferase 1 (Homo sapiens) (UniProt Q99873); experiment: Inhibition of PRMT1 (unknown origin) at 1 to 10 uM; conditions: dose 1-10 µM
[13] = target: Histone-lysine N-methyltransferase EHMT2 (Homo sapiens) (UniProt Q96KQ7); experiment: Inhibition of G9a (unknown origin) at 1 to 10 uM; conditions: dose 1-10 µM
[14] = target: Histone-lysine N-methyltransferase SUV39H2 (Homo sapiens) (UniProt Q9H5I1); experiment: Inhibition of SUV39H2 (unknown origin) at 1 to 10 uM; conditions: dose 1-10 µM
Homo sapiens = species on record: Homo sapiens; experiment: Inhibition of PRC2 (unknown origin) at 1 to 10 uM; conditions: dose 1-10 µM
HCC1806 = experiment: Cytotoxicity against human HCC1806 cells at upto 30 uM measured for 3 to 6 days by celltiter glo assay; type: functional, cell-based; conditions: time 3-6 day
[15] = target: Histone-lysine N-methyltransferase SUV39H1 (Homo sapiens) (UniProt O43463); experiment: Inhibition of SUV39H1 (unknown origin) at 1 to 10 uM; conditions: dose 1-10 µM
Chain of Histone-lysine N-methyltransferase SUV39H1 (Homo sapiens) (O43463 whole entry): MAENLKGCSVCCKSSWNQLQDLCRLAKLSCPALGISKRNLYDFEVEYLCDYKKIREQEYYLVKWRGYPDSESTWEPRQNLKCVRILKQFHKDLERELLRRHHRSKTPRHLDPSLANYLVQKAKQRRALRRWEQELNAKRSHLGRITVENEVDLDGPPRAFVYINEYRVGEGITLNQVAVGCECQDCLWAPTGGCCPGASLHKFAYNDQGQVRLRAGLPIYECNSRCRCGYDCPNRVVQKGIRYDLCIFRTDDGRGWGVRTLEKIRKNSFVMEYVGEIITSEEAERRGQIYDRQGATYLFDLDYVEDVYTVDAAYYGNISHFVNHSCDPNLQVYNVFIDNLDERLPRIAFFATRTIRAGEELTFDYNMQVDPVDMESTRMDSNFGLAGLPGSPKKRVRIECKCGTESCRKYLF

HCC1143 = experiment: Cytotoxicity against human HCC1143 cells at upto 30 uM measured for 3 to 6 days by celltiter glo assay; type: functional, cell-based; conditions: time 3-6 day
[16] = target: Protein arginine N-methyltransferase 3 (Homo sapiens) (UniProt O60678); experiment: Inhibition of PRMT3 (unknown origin) at 1 to 10 uM; conditions: dose 1-10 µM
[17] = target: Histone-lysine N-methyltransferase NSD2 (Homo sapiens) (UniProt O96028); experiment: Inhibition of NSD2 (unknown origin) at 1 to 10 uM; conditions: dose 1-10 µM
[18] = target: DNMT3A2/3L complex (Homo sapiens) (UniProt Q9Y6K1+Q9UJW3); experiment: Inhibition of DNMT3A/DNMT3L (unknown origin) at 1 to 10 uM; type: protein-complex assay; conditions: dose 1-10 µM
[19] = target: Protein arginine N-methyltransferase 9 (Homo sapiens) (UniProt Q6P2P2); experiment: Inhibition of PRMT9 (unknown origin) at 1 to 10 uM; conditions: dose 1-10 µM
[20] = target: N-lysine methyltransferase SMYD2 (Homo sapiens) (UniProt Q9NRG4); experiment: Inhibition of SMYD2 (unknown origin) at 1 to 10 uM; conditions: dose 1-10 µM
MDA-MB-436 = experiment: Cytotoxicity against human MDA-MB-436 cells at upto 30 uM measured for 3 to 6 days by celltiter glo assay; type: functional, cell-based; conditions: time 3-6 day
[21] = target: Histone-lysine N-methyltransferase PRDM9 (Homo sapiens) (UniProt Q9NQV7); experiment: Inhibition of FLAG tagged PRDM9 transfected in HEK293T cells assessed as inhibition of trimethylation H3K4 at 10 uM measured after 20 hrs by Western blot analysis; type: cell-based
[22] = target: Histone-lysine N-methyltransferase, H3 lysine-79 specific (Homo sapiens) (UniProt Q8TEK3); experiment: Inhibition of DOT1L (unknown origin) at 1 to 10 uM; conditions: dose 1-10 µM
[23] = target: Protein arginine N-methyltransferase 8 (Homo sapiens) (UniProt Q9NR22); experiment: Inhibition of PRMT8 (unknown origin) at 1 to 10 uM; conditions: dose 1-10 µM
Chain of Protein arginine N-methyltransferase 8 (Homo sapiens) (Q9NR22 2-394 limits assumed): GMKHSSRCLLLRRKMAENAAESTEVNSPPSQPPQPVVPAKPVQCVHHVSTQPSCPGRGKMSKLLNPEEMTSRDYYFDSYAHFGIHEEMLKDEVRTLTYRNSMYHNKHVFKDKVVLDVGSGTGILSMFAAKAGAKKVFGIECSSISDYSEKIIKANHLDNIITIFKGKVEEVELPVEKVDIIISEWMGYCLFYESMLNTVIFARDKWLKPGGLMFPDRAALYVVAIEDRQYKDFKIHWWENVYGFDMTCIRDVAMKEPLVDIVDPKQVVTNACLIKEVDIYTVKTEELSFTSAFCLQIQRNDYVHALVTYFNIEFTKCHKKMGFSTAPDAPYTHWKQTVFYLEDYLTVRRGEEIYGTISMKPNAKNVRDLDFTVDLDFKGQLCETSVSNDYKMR

[24] = target: Histone-lysine N-methyltransferase 2A (Homo sapiens) (UniProt Q03164); experiment: Inhibition of MLL1 (unknown origin) at 1 to 10 uM; conditions: dose 1-10 µM
CAL-85-1 = experiment: Cytotoxicity against human CAL-85-1 cells at upto 30 uM measured for 3 to 6 days by celltiter glo assay; type: functional, cell-based; conditions: time 3-6 day
[25] = target: Histone-lysine N-methyltransferase NSD3 (Homo sapiens) (UniProt Q9BZ95); experiment: Inhibition of NSD3 (unknown origin) at 1 to 10 uM; conditions: dose 1-10 µM
Chain of Histone-lysine N-methyltransferase NSD3 (Homo sapiens) (Q9BZ95 whole entry): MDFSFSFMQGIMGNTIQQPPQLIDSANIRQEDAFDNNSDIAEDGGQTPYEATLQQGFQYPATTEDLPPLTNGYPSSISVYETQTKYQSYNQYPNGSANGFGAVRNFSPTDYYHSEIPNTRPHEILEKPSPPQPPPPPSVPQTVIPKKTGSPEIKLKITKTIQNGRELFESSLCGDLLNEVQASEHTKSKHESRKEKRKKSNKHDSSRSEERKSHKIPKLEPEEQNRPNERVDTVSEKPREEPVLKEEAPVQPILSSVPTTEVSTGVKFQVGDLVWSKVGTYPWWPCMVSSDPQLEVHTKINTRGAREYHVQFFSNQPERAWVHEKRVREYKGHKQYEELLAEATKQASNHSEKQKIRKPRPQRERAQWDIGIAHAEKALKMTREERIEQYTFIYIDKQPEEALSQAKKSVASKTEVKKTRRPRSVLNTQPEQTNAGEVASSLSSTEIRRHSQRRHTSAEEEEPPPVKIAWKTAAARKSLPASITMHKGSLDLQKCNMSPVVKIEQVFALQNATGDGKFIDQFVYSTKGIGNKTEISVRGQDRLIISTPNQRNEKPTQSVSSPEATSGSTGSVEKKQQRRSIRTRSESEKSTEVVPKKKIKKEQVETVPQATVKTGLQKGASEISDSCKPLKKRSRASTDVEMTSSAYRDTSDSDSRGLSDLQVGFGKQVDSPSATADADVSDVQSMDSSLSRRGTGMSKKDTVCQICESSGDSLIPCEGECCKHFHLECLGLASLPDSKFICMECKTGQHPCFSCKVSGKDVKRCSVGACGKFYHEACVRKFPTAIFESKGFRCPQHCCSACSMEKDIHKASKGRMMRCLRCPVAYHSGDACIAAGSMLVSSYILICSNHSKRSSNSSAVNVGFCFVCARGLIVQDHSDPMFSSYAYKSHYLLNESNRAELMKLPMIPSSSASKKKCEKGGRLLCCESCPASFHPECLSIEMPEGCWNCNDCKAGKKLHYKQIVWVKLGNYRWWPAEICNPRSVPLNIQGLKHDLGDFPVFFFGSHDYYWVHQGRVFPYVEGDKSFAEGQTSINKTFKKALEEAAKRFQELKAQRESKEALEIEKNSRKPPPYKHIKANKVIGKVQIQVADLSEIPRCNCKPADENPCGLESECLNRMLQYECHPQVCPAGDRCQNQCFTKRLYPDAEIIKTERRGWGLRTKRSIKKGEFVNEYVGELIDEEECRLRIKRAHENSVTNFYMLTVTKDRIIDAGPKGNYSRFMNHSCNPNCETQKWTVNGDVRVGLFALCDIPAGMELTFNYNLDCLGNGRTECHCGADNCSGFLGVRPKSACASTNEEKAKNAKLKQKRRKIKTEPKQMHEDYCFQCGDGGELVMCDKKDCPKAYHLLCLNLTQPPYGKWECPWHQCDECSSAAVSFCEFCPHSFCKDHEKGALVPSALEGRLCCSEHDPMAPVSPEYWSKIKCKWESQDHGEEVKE

HEK-293T [26] = experiment: Cytotoxicity against HEK293T cells at 10 uM measured after 4 days by IncuCyte zoom live-cell imaging analysis; type: toxicity, cell-based; conditions: human, 96 h, time 4 day
[27] = target: Histone-lysine N-methyltransferase SETD2 (Homo sapiens) (UniProt Q9BYW2); experiment: Inhibition of SETD2 (unknown origin) at 1 to 10 uM; conditions: dose 1-10 µM
[28] = target: Histone-arginine methyltransferase CARM1 (Homo sapiens) (UniProt Q86X55); experiment: Inhibition of PRMT4 (unknown origin) at 1 to 10 uM; conditions: dose 1-10 µM
[29] = target: Protein arginine N-methyltransferase 6 (Homo sapiens) (UniProt Q96LA8); experiment: Inhibition of PRMT6 (unknown origin) at 1 to 10 uM; conditions: dose 1-10 µM
[30] = target: DNMT3B-DNMT3L complex (Homo sapiens) (UniProt Q9UBC3+Q9UJW3); experiment: Inhibition of DNMT3B/DNMT3L (unknown origin) at 1 to 10 uM; type: protein-complex assay; conditions: dose 1-10 µM
HEK-293T [31] = experiment: Cytotoxicity against HEK293T cells at 10 uM measured after 24 hrs by IncuCyte zoom live-cell imaging analysis; type: toxicity, cell-based; conditions: human
In short: (§1)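 HEK293T cells seeded, treated next day with compound for 1 day; cell number counted by live-cell imaging after Vybrant DyeCycle Green staining; mean ± sd, n = 3.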

[32] = target: DNA (cytosine-5)-methyltransferase 1 (Homo sapiens) (UniProt P26358); experiment: Inhibition of DNMT1 (unknown origin) at 1 to 10 uM; conditions: dose 1-10 µM
[33] = target: RNA 5'-monophosphate methyltransferase (Homo sapiens) (UniProt Q7Z5W3); experiment: Inhibition of BCDIN3D (unknown origin) at 1 to 10 uM; conditions: dose 1-10 µM
Chain of RNA 5'-monophosphate methyltransferase (Homo sapiens) (Q7Z5W3 whole entry): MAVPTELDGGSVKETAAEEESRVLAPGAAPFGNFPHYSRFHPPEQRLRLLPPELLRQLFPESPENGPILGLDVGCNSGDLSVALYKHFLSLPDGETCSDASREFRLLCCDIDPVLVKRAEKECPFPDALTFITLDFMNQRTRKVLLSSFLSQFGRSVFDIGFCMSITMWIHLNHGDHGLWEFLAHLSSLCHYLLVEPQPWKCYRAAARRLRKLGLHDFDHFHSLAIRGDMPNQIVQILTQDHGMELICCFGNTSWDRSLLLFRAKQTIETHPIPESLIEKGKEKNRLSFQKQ

[34] = target: Protein arginine N-methyltransferase 5 (Homo sapiens) (UniProt O14744); experiment: Inhibition of PRMT5 (unknown origin) at 1 to 10 uM; conditions: dose 1-10 µM
Chain of Protein arginine N-methyltransferase 5 (Homo sapiens) (O14744 whole entry): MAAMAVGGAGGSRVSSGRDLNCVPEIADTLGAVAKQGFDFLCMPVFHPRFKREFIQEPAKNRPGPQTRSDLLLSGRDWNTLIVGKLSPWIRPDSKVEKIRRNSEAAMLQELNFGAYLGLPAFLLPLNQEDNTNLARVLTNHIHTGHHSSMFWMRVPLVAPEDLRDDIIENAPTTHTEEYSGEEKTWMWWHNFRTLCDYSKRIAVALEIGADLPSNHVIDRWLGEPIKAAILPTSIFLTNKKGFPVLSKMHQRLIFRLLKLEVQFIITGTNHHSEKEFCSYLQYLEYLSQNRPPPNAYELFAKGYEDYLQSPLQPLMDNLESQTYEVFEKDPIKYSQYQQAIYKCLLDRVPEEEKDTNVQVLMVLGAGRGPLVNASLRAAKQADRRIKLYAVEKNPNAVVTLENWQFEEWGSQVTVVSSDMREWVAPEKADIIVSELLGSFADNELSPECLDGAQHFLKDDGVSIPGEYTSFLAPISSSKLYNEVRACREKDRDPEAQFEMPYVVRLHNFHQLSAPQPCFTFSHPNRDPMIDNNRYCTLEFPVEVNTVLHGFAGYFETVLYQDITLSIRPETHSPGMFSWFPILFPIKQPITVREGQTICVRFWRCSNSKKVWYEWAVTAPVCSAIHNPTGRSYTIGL

[35] = target: Protein arginine N-methyltransferase 7 (Homo sapiens) (UniProt Q9NVM4); experiment: Inhibition of PRMT7 (unknown origin) at 1 to 10 uM; conditions: dose 1-10 µM
Spermatocyte [36] = experiment: Induction of meiotic defect in wild type mouse spermatocyte assessed as effect on paring of chromosomal homolog by SYCP1/SYCP3 staining based immunofluorescence assay; type: functional, cell-based
[37] = target: Histone-lysine N-methyltransferase SMYD3 (Homo sapiens) (UniProt Q9H7B4); experiment: Inhibition of SMYD3 (unknown origin) at 1 to 10 uM; conditions: dose 1-10 µM
Chain of Histone-lysine N-methyltransferase SMYD3 (Homo sapiens) (Q9H7B4 whole entry): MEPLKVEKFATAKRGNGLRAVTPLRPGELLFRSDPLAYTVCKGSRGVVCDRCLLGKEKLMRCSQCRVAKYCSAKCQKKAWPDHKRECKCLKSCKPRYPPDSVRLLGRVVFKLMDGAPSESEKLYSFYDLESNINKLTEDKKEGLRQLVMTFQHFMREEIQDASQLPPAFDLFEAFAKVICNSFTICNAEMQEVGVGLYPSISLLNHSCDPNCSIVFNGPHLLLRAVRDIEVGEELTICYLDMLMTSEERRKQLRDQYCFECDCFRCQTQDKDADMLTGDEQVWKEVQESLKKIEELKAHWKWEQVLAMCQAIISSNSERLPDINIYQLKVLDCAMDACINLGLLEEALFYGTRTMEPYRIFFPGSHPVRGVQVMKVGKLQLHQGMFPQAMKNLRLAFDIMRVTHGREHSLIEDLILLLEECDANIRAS

SK-MM-2 = experiment: Cytotoxicity against human SK-MM-2 cells at upto 30 uM measured for 3 to 6 days by celltiter glo assay; type: functional, cell-based; conditions: time 3-6 day
[38] = target: Histone-lysine N-methyltransferase PRDM7 (Homo sapiens) (UniProt Q9NQW5); experiment: Inhibition of PRDM7 (unknown origin) using biotin-tagged Histone H3 (1 to 25) and 3H-SAM as substrate incubated for 90 mins by topcount plate reader analysis
Chain of Histone-lysine N-methyltransferase PRDM7 (Homo sapiens) (Q9NQW5 whole entry): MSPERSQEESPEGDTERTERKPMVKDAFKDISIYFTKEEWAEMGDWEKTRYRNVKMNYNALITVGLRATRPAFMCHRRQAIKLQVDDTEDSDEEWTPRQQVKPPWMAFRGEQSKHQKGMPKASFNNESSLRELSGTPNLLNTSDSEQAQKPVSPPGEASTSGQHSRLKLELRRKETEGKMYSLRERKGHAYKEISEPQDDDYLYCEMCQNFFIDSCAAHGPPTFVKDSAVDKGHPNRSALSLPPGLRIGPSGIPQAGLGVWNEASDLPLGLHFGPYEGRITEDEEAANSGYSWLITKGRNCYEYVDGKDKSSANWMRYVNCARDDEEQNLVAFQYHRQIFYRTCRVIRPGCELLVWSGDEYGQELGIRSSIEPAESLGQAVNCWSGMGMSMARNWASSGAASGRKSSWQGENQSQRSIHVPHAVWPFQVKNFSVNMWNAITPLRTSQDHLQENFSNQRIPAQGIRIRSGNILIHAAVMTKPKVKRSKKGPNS

[39] = target: Histone-lysine N-methyltransferase ASH1L (Homo sapiens) (UniProt Q9NR48); experiment: Inhibition of ASH1L (unknown origin) at 1 to 10 uM; conditions: dose 1-10 µM
HEK-293T [40] = experiment: Cytotoxicity against HEK293T cells at 3 uM measured after 24 hrs by IncuCyte zoom live-cell imaging analysis; type: toxicity, cell-based; conditions: human; in short: as §1

inhibition [1]: inactive | inhibition [3]: inactive | inhibition [5]: inactive | inhibition [6]: inactive | inhibition [7]: inactive | inhibition [8]: inactive | inhibition [9]: inactive | inhibition [10]: inactive | inhibition [11]: inactive | inhibition [12]: inactive | inhibition [13]: inactive | inhibition [14]: inactive | inhibition (Homo sapiens): inactive | inhibition [15]: inactive | inhibition [16]: inactive | inhibition [17]: inactive | inhibition [18]: inactive | inhibition [19]: inactive | inhibition [20]: inactive | inhibition [21]: inactive | inhibition [22]: inactive | inhibition [23]: inactive | inhibition [24]: inactive | inhibition [25]: inactive | inhibition [27]: inactive | inhibition [28]: inactive | inhibition [29]: inactive | inhibition [30]: inactive | inhibition [32]: inactive | inhibition [33]: inactive | inhibition [34]: inactive | inhibition [35]: inactive | inhibition [37]: inactive | inhibition [38]: inactive | inhibition [39]: inactive
Structure (SMILES): COc1cc(OC)cc(-c2noc(N3CCN(C)C4(CCN(c5ccccc5)CC4)C3)n2)c1
Activity (Spermatocyte [2]): inactive | Activity (HEK-293T [4]): Non-Toxic | Activity (RPMI-8226): inactive | Activity (HCC1806): inactive | Activity (HCC1143): inactive | Activity (MDA-MB-436): inactive | Activity (CAL-85-1): inactive | Activity (HEK-293T [26]): Toxic | Activity (HEK-293T [31]): Toxic | Activity (Spermatocyte [36]): inactive | Activity (SK-MM-2): inactive | Activity (HEK-293T [40]): Non-Toxic
